Consider twelve compounds from article PMC7451071 (MedChemComm, 2019).

“Also recorded” adds a separate entry of the source.

Test [1] has as its system AT2 receptor. Conditions: cited from earlier work; for Induction of neurite outgrowth: NG108-15 cells.
In test [2] the test system is AT2 receptor. Nature of the test: Neurite outgrowth assay in NG108-15 cells. The class given is cell-based. To be noted: for Function (10 nM): three days, alone, with 10 μM PD 123319 or 100 nM Ang II. The method in brief: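 NG108-15 cells (passages 18–25; DMEM, 10% FBS, HAT, gentamycin; 37 °C, 7% CO2) plated at 3.6 × 10^4 cells/35 mm dish. They were treated once daily for three days from 24 h post-plating with 10 nM test compound (some also 100 nM). Test compound was added alone or 30 min before 100 nM Ang II; 10 μM PD 123319 was given 30 min before agonist. On day 4, phase-contrast micrographs were scored as % of ≥400 cells bearing a neurite longer than the cell body. Duplicates, three independent experiments, mean ± SEM, two-way ANOVA.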

The target of test [3] is T1, AT2 receptor (Sus scrofa, UniProt A0A4X1W622).
T1 sequence (A0A4X1W622 1-362): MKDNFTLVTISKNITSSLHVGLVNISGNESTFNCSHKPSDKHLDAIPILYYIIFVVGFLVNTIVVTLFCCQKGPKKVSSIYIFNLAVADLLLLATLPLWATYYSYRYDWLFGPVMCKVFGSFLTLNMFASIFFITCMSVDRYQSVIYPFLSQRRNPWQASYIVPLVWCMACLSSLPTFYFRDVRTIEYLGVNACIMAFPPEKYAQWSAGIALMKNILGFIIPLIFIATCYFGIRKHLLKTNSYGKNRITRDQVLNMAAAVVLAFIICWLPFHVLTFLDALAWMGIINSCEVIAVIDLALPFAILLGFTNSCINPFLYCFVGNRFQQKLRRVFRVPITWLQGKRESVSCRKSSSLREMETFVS
In words: AT2 receptor binding, displacement of [125I]Ang II from pig uterus. Conditions: versus compound 3.

The target of test [4] is AT2 receptor. Conditions: AT2R antagonist; cited from earlier work.
In another test the test system is p42/p44mapk pathway. Conditions: cited from earlier work.

For the compound “Nα-nicotinoyl-Tyr-(Nα-Cbz-Arg)-Lys-His-Pro-Ile [CGP-42112]”, the “Induction of neurite outgrowth” value with AT2 receptor [1] is listed as “induces neurite outgrowth”.

In the case of `CCCCOC(=O)NS(=O)(=O)c1ccc2c(c1-c1cccc(Cn3ccnc3)c1)CCC2C(C)C` (centres unmarked) [Compound 8b, N-(Butoxycarbonyl)-4-[3-(imidazol-1-yl)-methylphenyl]-1-isopropylindan-5-sulfonamide], the “Function (10 nM)” value in the test on AT2 receptor [2] (10 nM, NG108-15 cells) was “Antagonist”.

Consider “Ang II: hypertensive octapeptide angiotensin II”, for which the “Induction of neurite outgrowth” value in the test on AT2 receptor [1] was “induces neurite outgrowth”.

As to `CCCCOC(=O)NS(=O)(=O)c1ccc2c(c1-c1ccc(Cn3ccnc3)cc1)CCC2C(C)C` (centres unmarked) [Compound 7a, N-(Butoxycarbonyl)-4-[4-(imidazol-1-yl)-methylphenyl]-1-isopropylindan-5-sulfonamide], the “Loss in affinity compared to non rigidified analogue 3” value on AT2 receptor [3] is listed as roughly 200 times. Moreover, in the test on AT2 receptor [2] (10 nM, NG108-15 cells), the “Degree of neurite outgrowth induced” value is recorded as “highest degree of neurite outgrowth among this set of compounds” and the “Function (10 nM)” value was “strong agonistic effect; also recorded: Agonist”.

In the case of `Cc1cc(Cn2cnc3c2C[C@@H](C(=O)O)N(C(=O)C(c2ccccc2)c2ccccc2)C3)ccc1N(C)C` [PD 123319, reference compound], the “Effect of co-incubation on induced neurite outgrowth” value in the test on AT2 receptor [2] (10 μM PD 123319 co-incubated with agonists) is “reduced the induced neurite outgrowth”. Further, in the test on AT2 receptor [2] (PD 123319 alone, data not shown), the “Morphology on treatment alone” value was “did not alter the morphology compared to untreated cells”. Moreover, the IC50 on AT2 receptor [4] was 34 nM.

As for `CCCCOC(=O)NS(=O)(=O)c1ccc2c(c1-c1cccc(Cn3ccnc3)c1)CCC2C(C)C` (centres unmarked) [Compound 8a, N-(Butoxycarbonyl)-4-[3-(imidazol-1-yl)-methylphenyl]-1-isopropylindan-5-sulfonamide], the “Function (10 nM)” value in the test on AT2 receptor [2] (10 nM, NG108-15 cells) is recorded as “Antagonist”.

Regarding `CCCCOC(=O)NS(=O)(=O)c1cc2c(cc1-c1ccc(Cn3ccnc3)cc1)CCC2C(C)C` (centres unmarked) [Compound 9a, N-(Butoxycarbonyl)-5-[4-(imidazol-1-yl)-methylphenyl]-1-isopropylindan-6-sulfonamide], the “Function (10 nM)” value with AT2 receptor [2] (10 nM, NG108-15 cells) was “agonistic properties; also recorded: Agonist”.

Take `CCCCOC(=O)NS(=O)(=O)c1ccc2c(c1-c1ccc(Cn3ccnc3)cc1)CCC2C(C)C` (centres unmarked) [Compound 7b, N-(Butoxycarbonyl)-4-[4-(imidazol-1-yl)-methylphenyl]-1-isopropylindan-5-sulfonamide]: the “Function (10 nM)” value in the test on AT2 receptor [2] (10 nM, NG108-15 cells) is reported as “antagonism; also recorded: Antagonist”.

Take `CCCCOC(=O)NS(=O)(=O)c1cc2c(cc1-c1cccc(Cn3ccnc3)c1)CCC2C(C)C` (centres unmarked) [Compound 10a, N-(Butoxycarbonyl)-5-[3-(imidazol-1-yl)-methylphenyl]-1-isopropylindan-6-sulfonamide]: in the test on AT2 receptor [2] (10 nM, NG108-15 cells), the “Function (10 nM)” value was “Antagonist”.

Take `CCCCOC(=O)NS(=O)(=O)c1cc2c(cc1-c1ccc(Cn3ccnc3)cc1)CCC2C(C)C` (centres unmarked) [Compound 9b, N-(Butoxycarbonyl)-5-[4-(imidazol-1-yl)-methylphenyl]-1-isopropylindan-6-sulfonamide]: the “Function (10 nM)” value in the test on AT2 receptor [2] (10 nM, NG108-15 cells) is on record as “agonistic properties; also recorded: Agonist”.

As for `CCCCOC(=O)NS(=O)(=O)c1cc2c(cc1-c1cccc(Cn3ccnc3)c1)CCC2C(C)C` (centres unmarked) [Compound 10b, N-(Butoxycarbonyl)-5-[3-(imidazol-1-yl)-methylphenyl]-1-isopropylindan-6-sulfonamide], the “Function (10 nM)” value in the test with AT2 receptor [2] (10 nM, NG108-15 cells) is given as “agonistic effect; also recorded: Agonist”.

With `CC(C)(C)c1cc(C=C(C#N)C(N)=S)cc(C(C)(C)C)c1O` [AG879, α-cyano-(3,5-di-t-butyl-4-hydroxy)thiocinnamide], the “Effect on neurite outgrowth (inhibition)” value with AT2 receptor [1] is listed as “total”. Also, the “Inhibition of the p42/p44mapk pathway” value in the test with p42/p44mapk pathway was “only partially inhibits”.
